Here are results for six molecules from ChEMBL document CHEMBL1141593, “Acylpyrogallols as inhibitors of antiapoptotic Bcl-2 proteins” (J Med Chem, 2008).

The term IC50 denotes the point on the concentration scale where inhibition reaches its midpoint. A lower IC50 goes with greater potency. For orientation: Ki means the dissociation constant of the complex between target and ligand, obtained from inhibition or displacement.

For experiment [1], the system named is PC-3. The experiment can be described thus: Growth inhibition of human PC3 cells after 4 days by WST-8 based assay. The format is functional, cell-based. As to conditions: PC-3, 96 h. The method, boiled down:
(§1)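 Cells grown with compound for 4 days, then cell growth read by WST-based assay; IC50 values. Both lines express high levels of Bcl-2, Bcl-xL and Mcl-1.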
On the technique in general: Tetrazolium assays rely on reduction of a dye to a coloured formazan, in cell work by metabolically active cells.

Experiment [2] deals with Induced myeloid leukemia cell differentiation protein Mcl-1 (Homo sapiens, UniProt Q07820). The experiment can be described thus: Inhibition of human Mcl-1 protein by fluorescence polarization assay. The gist of the method:
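Mcl-1 binding by fluorescence-polarization competition assay; Ki values.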
A general note: Polarisation of emitted light reports the rotation of a fluorescent probe.

In experiment [3] the test system is MDA-MB-231. In words: Growth inhibition of human MDA-MB-231 2LMP cells after 4 days by WST-8 based assay. The format is functional, cell-based. As to conditions: MDA-MB-231, 96 h. The gist of the method: as §1
Experiment [4] has as its target Apoptosis regulator Bcl-2 (Homo sapiens, UniProt P10415). In words: Inhibition of human Bcl-2 protein by ELISA. The gist of the method:
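ELISA competitive binding to Bcl-2 using a biotinylated Bim peptide as competitor; IC50 values.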
In general terms: An ELISA detects its analyte on a solid surface through an enzyme-linked reagent.

Experiment [5] relates to MDA-MB-231. The experiment can be described thus: Induction of apoptosis in human MDA-MB-231 2LMP cells by annexin-5/propidium iodide assay. The format is functional, cell-based. The method, boiled down:
(§2)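 Four-day exposure, then apoptosis measured by annexin-V/propidium iodide staining and flow cytometry.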

Experiment [6] deals with PC-3. The experiment can be described thus: Induction of apoptosis in human PC3 cells assessed as cell viability by trypan blue exclusion assay. The format is functional, cell-based. As to conditions: TDE = time-dependent effect.
Experiment [7] concerns PC-3. In words: Induction of apoptosis in human PC3 cells by annexin-5/propidium iodide assay. The format is functional, cell-based. The gist of the method: as §2
The test system of experiment [8] is MDA-MB-231. The experiment can be described thus: Induction of apoptosis in human MDA-MB-231 2LMP cells assessed as cell viability at 1 uM after 4 days by trypan blue exclusion assay. The format is functional. Conditions: MDA-MB-231, 96 h, read-out: Activity. The gist of the method: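 Cell death scored by trypan blue exclusion after 4 days of exposure at 0.3, 1 and 3 µM; percentage of dead cells reported with ± error.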

Experiment [9] concerns PC-3. In words: Induction of apoptosis in human PC3 cells assessed as Cell viability after 4 days by trypan blue exclusion assay. The format is functional, cell-based.
Experiment [10] deals with MDA-MB-231. The experiment can be described thus: Induction of apoptosis in human MDA-MB-231 2LMP cells assessed as cell viability by trypan blue exclusion assay. The format is functional, cell-based. As to conditions: TDE = time-dependent effect.

The source made the active and inactive calls. The calls are words filed in the database; no cut-off is given here.

Chain of Induced myeloid leukemia cell differentiation protein Mcl-1 (Q07820 whole entry): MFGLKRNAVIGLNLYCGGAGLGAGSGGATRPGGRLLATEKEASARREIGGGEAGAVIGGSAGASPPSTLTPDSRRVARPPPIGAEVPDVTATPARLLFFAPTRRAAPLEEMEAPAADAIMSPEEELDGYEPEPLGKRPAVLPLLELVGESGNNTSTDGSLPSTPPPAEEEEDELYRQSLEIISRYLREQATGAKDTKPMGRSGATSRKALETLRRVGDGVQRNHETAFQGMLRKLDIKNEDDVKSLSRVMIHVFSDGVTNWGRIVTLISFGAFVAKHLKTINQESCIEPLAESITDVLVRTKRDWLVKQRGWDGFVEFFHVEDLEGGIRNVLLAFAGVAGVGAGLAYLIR
Chain of Apoptosis regulator Bcl-2 (P10415 whole entry): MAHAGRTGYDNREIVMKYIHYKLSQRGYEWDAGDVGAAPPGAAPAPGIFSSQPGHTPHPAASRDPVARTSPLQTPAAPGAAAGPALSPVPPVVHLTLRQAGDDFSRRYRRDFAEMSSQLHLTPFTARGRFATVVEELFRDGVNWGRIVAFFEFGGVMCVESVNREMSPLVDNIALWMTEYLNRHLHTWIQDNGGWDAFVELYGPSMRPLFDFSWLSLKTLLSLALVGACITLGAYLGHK

Consider `O=C(c1ccc(Oc2ccccc2)cc1)c1cc(C(=O)c2cccc3ccccc23)c(O)c(O)c1O`, for which the IC50 amounted to 550 nM in the experiment on PC-3 [1], 1200 nM in experiment [2], 290 nM in the experiment with MDA-MB-231 [3] and 290 nM in experiment [4]. Moreover, the Ki in [2] is 150 nM.
Turning to `CC(C)c1cc(C(=O)c2ccc(Oc3ccccc3)cc2)c(O)c(O)c1O`, the IC50 in the experiment on PC-3 [1] worked out at 12400 nM; in experiment [2], 3060 nM; in the experiment on MDA-MB-231 [3], 12900 nM; in experiment [4], 3400 nM. In [2], this molecule had a Ki of 380 nM.
In the case of `O=C(c1ccc(Oc2ccccc2)cc1)c1cc(C(=O)c2nc3ccccc3s2)c(O)c(O)c1O`, the result in the experiment with MDA-MB-231 [5] and with PC-3 [7] was Active. Moreover, the results for the Activity entry in the experiment on PC-3 [6], in the experiment with PC-3 [9] and in the experiment on MDA-MB-231 [10] were “tde”, “Dose-dependent effect” and “tde”, respectively. Further, the half-maximal inhibitory concentration (IC50) in the experiment on PC-3 [1] was determined as 260 nM; in experiment [2], 310 nM; with MDA-MB-231 [3], 120 nM; in [4], 170 nM. Moreover, the viability at 1 µM with MDA-MB-231 [8] amounted to 58%. For the same molecule, affinity in experiment [2] was put at a Ki of 37 nM.
For the molecule `CC(C)C(=O)c1cc(C(=O)c2ccc(Oc3ccccc3)cc2)c(O)c(O)c1O`, the IC50 with PC-3 [1] stood at 5700 nM; in [2], 2670 nM; in the experiment on MDA-MB-231 [3] it was 4500 nM; in [4] it was 2600 nM. In addition, the Ki in [2] is 340 nM.
`Cc1cc2c(C(C)C)c(O)c(O)c(C=O)c2c(O)c1-c1c(C)cc2c(C(C)C)c(O)c(O)c(C=O)c2c1O` [GOSSYPOL]: the 50% inhibitory concentration (IC50) came out at 2500 nM with PC-3 [1] and 3700 nM in the experiment with MDA-MB-231 [3].
Regarding `CC(C)c1cc(C(=O)c2ccccc2)c(O)c(O)c1O`, the half-maximal inhibitory concentration (IC50) in the experiment on PC-3 [1] is 39300 nM; in experiment [2], 36500 nM; with MDA-MB-231 [3], 30700 nM; in experiment [4], 41600 nM. This molecule came in with a Ki in [2] of 4600 nM.
